Calls of active or inactive are those of the source. The calls are words filed in the database; no cut-off is given here.
Legend:
Plasmodium falciparum [1] = assay: Antiplasmodial activity against chloroquine-resistant Plasmodium falciparum Dd2 infected in erythrocytes assessed as reduction in parasite growth after 72 hrs by SYBR green I staining based fluorescence assay; type: functional, organism-based; settings: Dd2, Erythrocyte
Method in brief: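 Asexual P. falciparum cultures at 1% parasitemia and 1% hematocrit, given serial dilutions in DMSO (0.1% maximum), were incubated 72 h at 37 °C in 5% CO2. Plates were frozen, thawed and lysed with Tris/saponin/EDTA/Triton X-100 buffer containing SYBR Green I, then kept 1 h dark at room temperature. Fluorescence was read at 485 excitation/530 emission. EC50 came from non-linear dose-response curves.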

Plasmodium falciparum [2] = assay: Parasiticidal activity against chloroquine-resistant Plasmodium falciparum Dd2 infected in erythrocytes assessed as reduction in parasitemia at 50 nM incubated for 24 to 48 hrs followed by compound washout and then incubated for 96 hrs by Giemsa staining based microscopic analysis; type: functional, organism-based; settings: time 24-48 hrs
Plasmodium falciparum [3] = assay: Antimalarial activity against Plasmodium falciparum RKL9 gametocytes incubated for 48 hrs by Giemsa staining based assay; type: functional, organism-based; settings: RKL9, 48 h
HepG2 = assay: Cytotoxicity against human HepG2 cells assessed as reduction in cell viability after 48 hrs by MTS assay; type: cell-based; settings: HepG2, 48 h
Method in brief: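 HepG2 cells seeded at 2250 per well, grown 24 h at 37 °C, 5% CO2. Serial compound dilutions starting at 25 μM added for a further 48 h. MTS reagent added for 3 h at 37 °C; viability read as absorbance at 490 nm.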

Plasmodium falciparum [4] = assay: Antiplasmodial activity against chloroquine-sensitive Plasmodium falciparum 3D7 infected in erythrocytes assessed as reduction in parasite growth after 72 hrs by SYBR green I staining based fluorescence assay; type: functional, organism-based; settings: 3D7, Erythrocyte
Method in brief: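 Compound dilutions in DMSO (max 0.1% DMSO) added to P. falciparum culture at 1% parasitemia, 1% hematocrit; 72 h at 37 °C, 5% CO2. Plates frozen, thawed, lysed with buffer containing saponin, Triton X-100, EDTA and SYBR Green I; 1 h dark at room temperature; fluorescence ex 485/em 530. EC50 from non-linear dose-response curves.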

[5] = Stability in mouse liver microsomes assessed as parent compound remaining at 1 uM after 15 mins in presence of NADPH regenerating system by LC/MS analysis; type: ADME, Microsome; settings: read-out: Stabilty
Method in brief: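 Compound at 1 μM final (from 25 μM DMSO stock) with 0.5 mg/mL mouse liver microsomes, NADPH-regenerating system (1.3 mM NADP, 3.3 mM glucose 6-phosphate, 3.3 mM MgCl2, 0.4 U/mL G6PDH) in 0.1 M potassium phosphate pH 7.4, 37 °C with shaking. Aliquots quenched in cold acetonitrile, centrifuged, quantified by LC/MS as percent parent remaining relative to T = 0; CLint and t1/2 reported.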

Plasmodium falciparum [6] = assay: Parasiticidal activity against chloroquine-resistant Plasmodium falciparum Dd2 infected in erythrocytes assessed as reduction in parasitemia at 6.6 nM incubated for 6 to 12 hrs followed by compound washout and then incubated for 96 hrs by Giemsa staining based microscopic analysis; type: functional, organism-based; settings: time 6-12 hrs
Plasmodium falciparum [7] = assay: Antiplasmodial activity against synchronized chloroquine-resistant Plasmodium falciparum Dd2 assessed as appearance of large vacuoles at 5 times of EC50 treated with compound at 6 to 42 hrs post invasion and measured after 12 hrs by Giemsa staining-based microscopic analysis; type: functional, organism-based
Method in brief: (§1)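 Samples taken at 12 h intervals were made into Giemsa-stained thin smears and scored by microscopy for intraerythrocytic stage and development, against untreated control cultures.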

Plasmodium falciparum [8] = assay: Antiplasmodial activity against early stage (II/III) gametocytes of Plasmodium falciparum 3D7 harboring luc7 incubated for 72 hrs by ONE-Glo luciferase assay; type: functional, organism-based; settings: 3D7, 72 h
Method in brief: (§2)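 Gametocytes of the 3D7 luc7 line were induced by nutrient starvation and cleared of asexual parasites with heparin-treated medium. Stage II-III or IV-V gametocytes were Percoll-purified, and 50,000 per well were exposed 72 h to a 19-point gradient (0.038 nM to 10 μM). Read-out was ONE-Glo luciferase after 5 min with reagent. EC50 came from four-parameter variable-slope nonlinear regression.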

Plasmodium falciparum [9] = assay: Antiplasmodial activity against synchronized chloroquine-resistant Plasmodium falciparum Dd2 assessed as effect on schizont maturation and reinvasion of merozoite at 5 times of EC50 treated with compound at 42 hrs post invasion and measured after 12 hrs by Giemsa staining-based microscopic analysis; type: functional, organism-based; method in brief: as §1
Plasmodium falciparum [10] = assay: Antiplasmodial activity against synchronized chloroquine-resistant Plasmodium falciparum Dd2 assessed as reduction in DNA content at 5 times of EC50 treated with compound at 6 to 30 hrs post invasion measured after 12 hrs by YOYO-1 staining-based flow cytometric analysis; type: functional, organism-based
Hemozoin [11] = assay: Inhibition of beta-hematin formation after 16 hrs by inverted microscopic analysis
Plasmodium falciparum [12] = assay: Parasiticidal activity against chloroquine-resistant Plasmodium falciparum Dd2 infected in erythrocytes assessed as reduction in parasitemia at 5 times of EC50 incubated for 6 to 12 hrs followed by compound washout and then incubated for 96 hrs by Giemsa staining based microscopic analysis; type: functional, organism-based; settings: time 6-12 hrs
Plasmodium falciparum [13] = assay: Antiplasmodial activity against late stage (IV/V) gametocytes of Plasmodium falciparum 3D7 harboring luc7 incubated for 72 hrs by ONE-Glo luciferase assay; type: functional, organism-based; settings: 3D7, 72 h; method in brief: as §2
Plasmodium falciparum [14] = assay: Antiplasmodial activity against synchronized chloroquine-resistant Plasmodium falciparum Dd2 assessed as prevention of parasite cell cycle progression at 5 times of EC50 treated with compound at 6 to 30 hrs post invasion and measured after 12 hrs by Giemsa staining-based microscopic analysis; type: functional, organism-based; method in brief: as §1
Plasmodium falciparum [15] = assay: Antiplasmodial activity against synchronized chloroquine-resistant Plasmodium falciparum Dd2 assessed as morphological changes at 5 times of EC50 treated with compound at 6 hrs post invasion and measured after 12 hrs by Giemsa staining-based microscopic analysis; type: functional, organism-based; method in brief: as §1
Plasmodium falciparum [16] = assay: Antiplasmodial activity against synchronized chloroquine-resistant Plasmodium falciparum Dd2 assessed as reduction in DNA content at 5 times of EC50 treated with compound at 42 hrs post invasion measured after 12 hrs by YOYO-1 staining-based flow cytometric analysis; type: functional, organism-based
Hemozoin [17] = assay: Inhibition of beta-hematin formation at 12.5 to 200 uM after 16 hrs by inverted microscopic analysis; settings: dose 12.5-200 µM

Compound `O=C1c2ccccc2C(=O)N1Cc1cn(CCCCNc2cc(/C=C/c3ccncc3)nc3ccc(Cl)cc23)nn1` has an EC50 (Plasmodium falciparum [1]) of 1000 nM.

In the case of `C[C@H]1[C@@H](O)O[C@@H]2O[C@@]3(C)CC[C@H]4[C@H](C)CC[C@@H]1[C@@]24OO3`, the Activity (Plasmodium falciparum [2]) is reported as “Active”.

In the case of `O=C(Cn1cc(COc2ccc(Br)cc2)nn1)NCCNc1ccnc2cc(Cl)ccc12`, the IC50 (Plasmodium falciparum [3]) is reported as 8500 nM.

Work on `OCCN1CCN(Cc2cn(-c3cc(/C=C/c4ccncc4)nc4ccc(Cl)cc34)nn2)CC1` yielded an EC50 (Plasmodium falciparum [1]) of 1660 nM.

Compound `O=C1S/C(=C\c2ccccc2)C(=O)N1Cc1cn(CCNc2cc(/C=C/c3ccncc3)nc3ccc(Cl)cc23)nn1` has an EC50 (HepG2) of 5730 nM, an EC50 (Plasmodium falciparum [4]) of 440 nM and an EC50 (Plasmodium falciparum [1]) of 240 nM. For the same compound, the remaining at 0.25 h, 1 µM [5] was < 50%.

Compound `Clc1ccc2nc(/C=C/c3ccncc3)cc(NCCCCn3cc(Cn4cccn4)nn3)c2c1` has an EC50 (HepG2) of 21200 nM, an EC50 (Plasmodium falciparum [4]) of 280 nM and an EC50 (Plasmodium falciparum [1]) of 350 nM. The remaining at 0.25 h, 1 µM [5] was < 50%.

For `CN1CCN(Cc2cn(-c3cc(/C=C/c4ccncc4)nc4ccc(Cl)cc34)nn2)CC1`, the EC50 (Plasmodium falciparum [1]) was > 10000 nM.

For `Clc1ccc2nc(/C=C/c3ccncc3)cc(NCCCCn3cc(CN4CCCC4)nn3)c2c1`, the EC50 (HepG2) was > 25000 nM, the EC50 (Plasmodium falciparum [4]) was 520 nM and the EC50 (Plasmodium falciparum [1]) was 690 nM.

Work on `Clc1ccc2nc(/C=C/c3ccncc3)cc(NCCn3cc(CN4CCOCC4)nn3)c2c1` yielded an EC50 (Plasmodium falciparum [1]) of 1850 nM.

For `Clc1ccc2nc(/C=C/c3ccncc3)cc(NCCn3cc(Cn4cccn4)nn3)c2c1`, the EC50 (Plasmodium falciparum [1]) was 1180 nM.

With `O=C1C(O)=C([C@H]2CC[C@H](c3ccc(Cl)cc3)CC2)C(=O)c2ccccc21` the Activity (Plasmodium falciparum [6]) was “Active”.

`Clc1ccc2nc(/C=C/c3ccncc3)cc(NCCn3cc(CN4CCCCC4)nn3)c2c1` showed an EC50 (HepG2) of 13500 nM, an EC50 (Plasmodium falciparum [4]) of 470 nM and an EC50 (Plasmodium falciparum [1]) of 550 nM.

`Clc1ccc2nc(/C=C/c3ccncc3)cc(NCCn3cc(CN4CCCC4)nn3)c2c1` gave an EC50 (Plasmodium falciparum [1]) of 2960 nM.

With `Clc1ccc2nc(/C=C/c3ccncc3)cc(NCCCCn3cc(CN4CCOCC4)nn3)c2c1` the EC50 (HepG2) was > 25000 nM, the EC50 (Plasmodium falciparum [4]) was 230 nM and the EC50 (Plasmodium falciparum [1]) was 170 nM. The remaining at 0.25 h, 1 µM [5] was < 50%.

With `CCN(CC)Cc1cn(CCNc2cc(/C=C/c3ccncc3)nc3ccc(Cl)cc23)nn1` the EC50 (Plasmodium falciparum [1]) was 1320 nM.

`Clc1ccc2nc(/C=C/c3ccncc3)cc(-n3cc(CN4CCCC4)nn3)c2c1` gave an EC50 (Plasmodium falciparum [1]) of 1650 nM.

Work on `OCCN1CCN(Cc2cn(CCNc3cc(/C=C/c4ccncc4)nc4ccc(Cl)cc34)nn2)CC1` yielded an EC50 (Plasmodium falciparum [1]) of 4270 nM.

For `OCCN1CCN(Cc2cn(CCCCNc3cc(/C=C/c4ccncc4)nc4ccc(Cl)cc34)nn2)CC1`, the EC50 (HepG2) was > 25000 nM, the EC50 (Plasmodium falciparum [4]) was 640 nM and the EC50 (Plasmodium falciparum [1]) was 670 nM.

In the case of `O=C1S/C(=C\c2ccccc2)C(=O)N1Cc1cn(CCCCNc2cc(/C=C/c3ccncc3)nc3ccc(Cl)cc23)nn1`, the EC50 (HepG2) is reported as > 25000 nM, the EC50 (Plasmodium falciparum [4]) is reported as 330 nM and the EC50 (Plasmodium falciparum [1]) is reported as 600 nM.

In the case of `CN1CCN(Cc2cn(CCCCNc3cc(/C=C/c4ccncc4)nc4ccc(Cl)cc34)nn2)CC1`, the EC50 (HepG2) is reported as 15800 nM, the EC50 (Plasmodium falciparum [4]) is reported as 160 nM and the EC50 (Plasmodium falciparum [1]) is reported as 160 nM. The remaining at 0.25 h, 1 µM [5] was < 50%.

`Clc1ccc2nc(/C=C/c3ccncc3)cc(-n3cc(CN4CCCCC4)nn3)c2c1` gave an EC50 (Plasmodium falciparum [1]) of 1240 nM.

With `CN1CCN(Cc2cn(CCNc3cc(/C=C/c4ccncc4)nc4ccc(Cl)cc34)nn2)CC1` the EC50 (Plasmodium falciparum [1]) was > 10000 nM.

In the case of `Clc1ccc2nc(/C=C/c3ccncc3)cc(NCCCCn3cc(CN4CCCCC4)nn3)c2c1`, the EC50 (HepG2) is reported as 5490 nM, the Activity (Plasmodium falciparum [7]) is reported as “Active” and the EC50 (Plasmodium falciparum [8]) is reported as 950 nM. The Activity (Plasmodium falciparum [9]) was “inactive”, the Activity (Plasmodium falciparum [10]) was “Active” and the inhibition (Hemozoin [11]) was “Dose-dependent effect”. The Activity (Plasmodium falciparum [12]) was “Active”, the EC50 (Plasmodium falciparum [4]) was 70 nM and the EC50 (Plasmodium falciparum [13]) was 890 nM. The Activity (Plasmodium falciparum [14]) was “Active”, the Activity (Plasmodium falciparum [15]) was “inactive” and the EC50 (Plasmodium falciparum [1]) was 40 nM. For the same compound, the remaining at 0.25 h, 1 µM [5] was < 50% and the Activity (Plasmodium falciparum [16]) was “inactive”.

Compound `O=C1c2ccccc2C(=O)N1Cc1cn(CCNc2cc(/C=C/c3ccncc3)nc3ccc(Cl)cc23)nn1` has an EC50 (Plasmodium falciparum [1]) of 1070 nM.

`O=C1c2ccccc2C(=O)N1Cc1cn(-c2cc(/C=C/c3ccncc3)nc3ccc(Cl)cc23)nn1` showed an EC50 (Plasmodium falciparum [1]) of 8790 nM.

With `Clc1ccc2nc(/C=C/c3ccncc3)cc(-n3cc(CN4CCOCC4)nn3)c2c1` the EC50 (Plasmodium falciparum [1]) was > 10000 nM.

`CCN(CC)Cc1cn(-c2cc(/C=C/c3ccncc3)nc3ccc(Cl)cc23)nn1` showed an EC50 (Plasmodium falciparum [1]) of 1320 nM.

In the case of `CCN(CC)CCCC(C)Nc1ccnc2cc(Cl)ccc12` (stereo unspecified), the inhibition (Hemozoin [17]) is reported as “Active”.

Source: ChEMBL document CHEMBL4732055, “Discovery of fast-acting dual-stage antimalarial agents by profiling pyridylvinylquinoline chemical space via copper catalyzed azide-alkyne cycloadditions” (Eur J Med Chem, 2021)
